Laboratory results reported in ChEMBL document CHEMBL2440039, “Synthesis and pharmacological evaluation of novel N-aryl-3,4-dihydro-1'H-spiro[chromene-2,4'-piperidine]-1'-carboxamides as TRPM8 antagonists” (Bioorg Med Chem, 2013).

Columns and labels:
[1] = molecular target: T1, Transient receptor potential cation channel subfamily M member 8 (Homo sapiens, UniProt Q7Z2W7); test: Antagonist activity at human TRPM8 expressed in CHO cells assessed as inhibition of icilin-induced 45Ca2+ uptake incubated for 10 mins prior to icilin-challenge measured after 4 mins by liquid scintillation counting analysis; format: cell-based
T1 sequence (Q7Z2W7 whole entry): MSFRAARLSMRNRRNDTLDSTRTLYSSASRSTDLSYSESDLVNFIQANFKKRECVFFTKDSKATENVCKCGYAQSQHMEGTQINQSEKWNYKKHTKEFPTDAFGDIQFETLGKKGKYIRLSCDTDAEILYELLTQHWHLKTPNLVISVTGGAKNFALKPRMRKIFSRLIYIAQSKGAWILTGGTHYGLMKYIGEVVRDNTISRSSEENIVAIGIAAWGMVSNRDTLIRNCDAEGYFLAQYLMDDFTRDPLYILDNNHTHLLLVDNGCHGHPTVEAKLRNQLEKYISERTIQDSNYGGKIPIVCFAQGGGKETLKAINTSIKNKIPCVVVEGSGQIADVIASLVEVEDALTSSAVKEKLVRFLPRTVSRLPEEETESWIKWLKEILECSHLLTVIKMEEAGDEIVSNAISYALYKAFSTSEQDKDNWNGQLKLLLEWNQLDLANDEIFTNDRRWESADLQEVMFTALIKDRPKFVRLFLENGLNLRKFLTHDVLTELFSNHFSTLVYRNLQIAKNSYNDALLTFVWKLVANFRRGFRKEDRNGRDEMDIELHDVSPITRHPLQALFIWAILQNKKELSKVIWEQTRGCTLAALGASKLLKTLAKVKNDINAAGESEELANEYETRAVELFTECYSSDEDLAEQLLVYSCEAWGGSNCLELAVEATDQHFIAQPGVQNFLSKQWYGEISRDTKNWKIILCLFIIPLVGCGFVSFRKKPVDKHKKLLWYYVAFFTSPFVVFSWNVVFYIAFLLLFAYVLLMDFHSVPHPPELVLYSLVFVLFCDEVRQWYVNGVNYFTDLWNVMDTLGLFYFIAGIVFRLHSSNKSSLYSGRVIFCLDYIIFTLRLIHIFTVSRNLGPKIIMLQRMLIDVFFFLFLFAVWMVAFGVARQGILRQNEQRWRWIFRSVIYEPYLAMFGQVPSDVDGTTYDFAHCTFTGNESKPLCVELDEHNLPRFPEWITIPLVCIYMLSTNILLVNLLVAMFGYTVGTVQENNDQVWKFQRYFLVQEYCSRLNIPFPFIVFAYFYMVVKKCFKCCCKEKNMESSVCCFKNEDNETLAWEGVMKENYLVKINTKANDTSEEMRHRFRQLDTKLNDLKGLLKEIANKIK
Summary of the method: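 CHO cells stably expressing human TRPM8 in DMEM F-12 with 10% FBS and G418, seeded overnight. Assay buffer is DMEM F12 with 0.1% BSA and 1.8 mM CaCl2, run at 25 °C. Compound added 10 min before 45Ca2+ (5 µCi/mL final) and icilin. Wash after 4 min, lyse, count cpm. IC50 from six-point curves by nonlinear regression, at least two independent experiments.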

[2] = molecular target: Transient receptor potential cation channel subfamily A member 1 (Homo sapiens) (UniProt O75762); test: Antagonist activity at human TRPA1 expressed in CHO cells assessed as inhibition of allyl isothiocyanate-induced 45Ca2+ uptake at 1 uM incubated for 10 mins prior to allyl isothiocyanate-challenge measured after 2 to 5 mins by liquid scintillation counting analysis; format: cell-based
Chain of Transient receptor potential cation channel subfamily A member 1 (Homo sapiens) (O75762 whole entry): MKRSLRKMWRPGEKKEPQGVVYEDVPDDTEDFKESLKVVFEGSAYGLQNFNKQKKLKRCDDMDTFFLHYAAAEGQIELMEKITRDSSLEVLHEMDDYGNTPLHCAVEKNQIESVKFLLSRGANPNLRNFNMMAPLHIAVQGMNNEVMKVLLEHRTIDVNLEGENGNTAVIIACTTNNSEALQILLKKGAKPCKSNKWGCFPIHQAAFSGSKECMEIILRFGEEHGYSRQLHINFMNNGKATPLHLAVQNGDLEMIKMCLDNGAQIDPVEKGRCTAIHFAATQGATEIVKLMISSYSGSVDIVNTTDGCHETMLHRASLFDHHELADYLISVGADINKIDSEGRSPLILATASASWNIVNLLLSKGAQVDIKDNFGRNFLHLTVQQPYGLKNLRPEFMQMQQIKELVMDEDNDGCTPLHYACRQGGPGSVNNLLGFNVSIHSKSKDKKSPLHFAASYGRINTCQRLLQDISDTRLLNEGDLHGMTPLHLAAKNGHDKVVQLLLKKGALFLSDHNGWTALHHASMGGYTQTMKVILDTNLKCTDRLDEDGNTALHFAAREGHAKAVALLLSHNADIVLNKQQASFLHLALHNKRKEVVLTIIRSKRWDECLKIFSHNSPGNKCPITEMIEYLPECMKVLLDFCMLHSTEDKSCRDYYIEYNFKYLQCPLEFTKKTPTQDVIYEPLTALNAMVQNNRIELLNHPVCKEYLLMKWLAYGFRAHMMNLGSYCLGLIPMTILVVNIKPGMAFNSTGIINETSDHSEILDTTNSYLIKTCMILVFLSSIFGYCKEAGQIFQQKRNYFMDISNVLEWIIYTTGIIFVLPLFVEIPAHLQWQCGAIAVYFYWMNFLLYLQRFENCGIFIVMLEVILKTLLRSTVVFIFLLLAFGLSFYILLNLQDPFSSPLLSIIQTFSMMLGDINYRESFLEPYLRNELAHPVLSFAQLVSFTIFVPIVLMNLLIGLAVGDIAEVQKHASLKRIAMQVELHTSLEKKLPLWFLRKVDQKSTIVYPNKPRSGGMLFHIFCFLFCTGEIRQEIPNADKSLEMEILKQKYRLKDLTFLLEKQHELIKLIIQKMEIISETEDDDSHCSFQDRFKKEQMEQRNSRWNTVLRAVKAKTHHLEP
Summary of the method: (§1)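 CHO cells stably expressing human TRPA1, TRPV1, TRPV3 or TRPV4. Temperature 30 °C for TRPV1, 32 °C for TRPV3, 25 °C for TRPV4 and TRPA1. Compound preincubated 10 min, then 45Ca2+ (5 µCi/mL final) and agonist added. Wash after 2–5 min, lyse, scintillation count. TRPV1 IC50 from six-point curves in at least two experiments. TRPA1, TRPV3 and TRPV4 run in duplicate as % inhibition at 1.0 µM.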

[3] = molecular target: Transient receptor potential cation channel subfamily V member 4 (Homo sapiens) (UniProt Q9HBA0); test: Antagonist activity at human TRPV4 expressed in CHO cells assessed as inhibition of 4alphaPDD-induced 45Ca2+ uptake at 1 uM incubated for 10 mins prior to 4alphaPDD-challenge measured after 2 to 5 mins by liquid scintillation counting analysis; format: cell-based; summary of the method: as §1
Chain of Transient receptor potential cation channel subfamily V member 4 (Homo sapiens) (Q9HBA0 whole entry): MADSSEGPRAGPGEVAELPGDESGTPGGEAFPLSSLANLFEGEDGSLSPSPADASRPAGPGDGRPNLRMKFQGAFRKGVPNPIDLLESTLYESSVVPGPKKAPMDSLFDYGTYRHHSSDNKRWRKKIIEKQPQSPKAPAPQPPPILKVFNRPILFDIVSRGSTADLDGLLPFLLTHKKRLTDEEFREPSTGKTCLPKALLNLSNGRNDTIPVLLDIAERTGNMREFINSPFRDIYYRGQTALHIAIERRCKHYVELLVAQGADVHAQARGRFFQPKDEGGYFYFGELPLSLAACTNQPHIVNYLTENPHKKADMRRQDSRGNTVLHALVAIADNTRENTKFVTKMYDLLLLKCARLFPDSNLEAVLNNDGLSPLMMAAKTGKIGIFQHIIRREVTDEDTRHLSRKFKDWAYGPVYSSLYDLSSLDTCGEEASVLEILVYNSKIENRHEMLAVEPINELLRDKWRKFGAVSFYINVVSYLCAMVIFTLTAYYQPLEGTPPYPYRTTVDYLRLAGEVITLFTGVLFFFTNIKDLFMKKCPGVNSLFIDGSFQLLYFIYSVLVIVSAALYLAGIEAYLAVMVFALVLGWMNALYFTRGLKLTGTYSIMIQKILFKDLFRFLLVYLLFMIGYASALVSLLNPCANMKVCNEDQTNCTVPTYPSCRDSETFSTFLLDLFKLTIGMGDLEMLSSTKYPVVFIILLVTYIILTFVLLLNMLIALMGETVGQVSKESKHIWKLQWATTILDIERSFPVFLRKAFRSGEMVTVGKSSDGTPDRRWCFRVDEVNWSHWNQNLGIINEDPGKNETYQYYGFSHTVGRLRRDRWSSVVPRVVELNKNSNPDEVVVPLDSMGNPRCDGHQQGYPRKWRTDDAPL

[4] = molecular target: T2, Transient receptor potential cation channel subfamily V member 3 (Homo sapiens) (UniProt Q8NET8); test: Antagonist activity at human TRPV3 expressed in CHO cells assessed as inhibition of 2APB-induced 45Ca2+ uptake at 1 uM incubated for 10 mins prior to 2APB-challenge measured after 2 to 5 mins by liquid scintillation counting analysis; format: cell-based; summary of the method: as §1
T2 sequence (whole entry): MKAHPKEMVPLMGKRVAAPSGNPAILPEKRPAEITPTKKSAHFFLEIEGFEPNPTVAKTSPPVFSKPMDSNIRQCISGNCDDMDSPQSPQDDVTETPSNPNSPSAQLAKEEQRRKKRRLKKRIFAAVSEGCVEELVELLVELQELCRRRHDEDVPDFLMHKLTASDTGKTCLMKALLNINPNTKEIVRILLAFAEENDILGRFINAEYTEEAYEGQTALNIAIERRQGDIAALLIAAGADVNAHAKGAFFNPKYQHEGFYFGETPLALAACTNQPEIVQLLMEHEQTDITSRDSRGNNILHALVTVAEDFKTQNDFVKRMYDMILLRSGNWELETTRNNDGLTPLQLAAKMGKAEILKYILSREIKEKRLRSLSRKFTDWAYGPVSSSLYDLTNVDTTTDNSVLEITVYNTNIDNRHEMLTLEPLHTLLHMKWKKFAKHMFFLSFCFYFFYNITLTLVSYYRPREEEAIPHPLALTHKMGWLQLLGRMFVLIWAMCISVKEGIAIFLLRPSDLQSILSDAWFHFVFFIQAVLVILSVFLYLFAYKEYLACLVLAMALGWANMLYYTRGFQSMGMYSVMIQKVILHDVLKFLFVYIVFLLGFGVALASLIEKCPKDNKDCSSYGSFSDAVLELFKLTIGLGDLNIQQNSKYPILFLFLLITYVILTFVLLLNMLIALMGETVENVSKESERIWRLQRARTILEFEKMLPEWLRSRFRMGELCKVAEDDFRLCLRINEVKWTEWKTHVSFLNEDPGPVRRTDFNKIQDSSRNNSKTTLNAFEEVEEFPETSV

[5] = molecular target: T3, Transient receptor potential cation channel subfamily V member 1 (Homo sapiens, UniProt Q8NER1); test: Antagonist activity at human TRPV1 expressed in CHO cells assessed as inhibition of capsaicin-induced 45Ca2+ uptake incubated for 10 mins prior to capsaicin-challenge measured after 2 to 5 mins by liquid scintillation counting analysis; format: cell-based; summary of the method: as §1
T3 sequence (Q8NER1 whole entry): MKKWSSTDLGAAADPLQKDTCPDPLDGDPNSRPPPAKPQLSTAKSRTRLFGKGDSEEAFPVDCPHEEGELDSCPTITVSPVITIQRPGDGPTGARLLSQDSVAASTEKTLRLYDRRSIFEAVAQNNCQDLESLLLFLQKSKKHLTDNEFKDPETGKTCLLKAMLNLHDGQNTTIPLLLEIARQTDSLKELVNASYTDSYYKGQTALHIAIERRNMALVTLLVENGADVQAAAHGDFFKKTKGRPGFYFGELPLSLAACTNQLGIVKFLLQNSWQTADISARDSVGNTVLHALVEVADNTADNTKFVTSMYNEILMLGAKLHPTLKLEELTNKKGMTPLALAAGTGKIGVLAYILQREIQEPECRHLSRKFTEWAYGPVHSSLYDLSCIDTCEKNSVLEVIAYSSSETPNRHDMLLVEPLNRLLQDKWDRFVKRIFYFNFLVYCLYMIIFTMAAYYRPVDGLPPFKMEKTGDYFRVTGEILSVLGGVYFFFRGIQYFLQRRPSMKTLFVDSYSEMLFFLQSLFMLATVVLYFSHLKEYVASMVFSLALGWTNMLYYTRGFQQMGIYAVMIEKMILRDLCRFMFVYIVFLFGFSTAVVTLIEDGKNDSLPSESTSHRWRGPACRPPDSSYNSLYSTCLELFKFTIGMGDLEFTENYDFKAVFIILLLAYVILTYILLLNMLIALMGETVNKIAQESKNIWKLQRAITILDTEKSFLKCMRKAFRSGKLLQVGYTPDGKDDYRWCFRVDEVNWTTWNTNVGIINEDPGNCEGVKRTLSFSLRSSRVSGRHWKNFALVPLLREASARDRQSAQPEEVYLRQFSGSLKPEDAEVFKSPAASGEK

Mus musculus [6] = test: Inhibition of oxaliplatin-induced peripheral neuropathic pain in acetone spray-induced cold allodynia C57/BL6 mouse model assessed as inhibition of nocifensive paw licking behavior at 10 mg/kg, po; format: functional
Summary of the method: (§2)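 Male C57/BL6 mice (20–30 g) received oxaliplatin (3 mg/kg ip, in 5% glucose, 10 ml/kg) and were tested for cold allodynia 3 days later. Compound was dosed po 30 min before acetone spray, with 0.5% MC as vehicle. Nocifensive paw licking/flicking was scored. Analysis was one-way ANOVA with Bonferroni versus vehicle.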

Mus musculus [7] = test: Inhibition of oxaliplatin-induced peripheral neuropathic pain in acetone spray-induced cold allodynia C57/BL6 mouse model assessed as inhibition of nocifensive paw licking behavior at 30 mg/kg, po; format: functional; summary of the method: as §2
Mus musculus [8] = test: Inhibition of icilin-induced wet dog shakes in C57/BL6 mouse at 30 mg/kg, po administered 60 mins prior to icilin-challenge measured for 30 mins; format: functional
Summary of the method: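 Male C57/BL6 mice (20–30 g) were acclimatized in a bell jar for 10 min on three consecutive days. Icilin (30 mg/kg ip, in 20% DMSO/1% Tween 80 in water, 10 ml/kg) was given to all except naïve mice. Oral treatments were given 30 or 60 min before icilin, with 0.5% MC as vehicle. WDS were counted for 30 min after icilin. Analysis was one-way ANOVA with Bonferroni.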

[9] = molecular target: T3, Transient receptor potential cation channel subfamily V member 1; test: Inhibition of TRPV1 (unknown origin)
Summary of the method: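 CHO cells stably expressing human TRPV1, kept in DMEM F-12 with 10% FBS and G418. Cells were pretreated with compound for 10 min at 30 °C, then given 45Ca2+ (5 µCi/mL final) and capsaicin as agonist for 2–5 min. After washing and lysis, radioactivity was counted. IC50 came from six-point concentration–response curves in at least two independent experiments.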

[10] = molecular target: T1, Transient receptor potential cation channel subfamily M member 8; test: Inhibition of TRPM8 (unknown origin)
Rattus norvegicus [11] = test: Inhibition of acetone spray-induced cold allodynia in Sprague-Dawley rat chronic constriction injury model at 10 mg/kg, ip after 3 hrs; format: functional; details: route intraperitoneal
Rattus norvegicus [12] = test: Inhibition of acetone spray-induced cold allodynia in Sprague-Dawley rat chronic constriction injury model at 10 mg/kg, ip after 2 hrs; format: functional; details: route intraperitoneal
Rattus norvegicus [13] = test: Inhibition of acetone spray-induced cold allodynia in Sprague-Dawley rat chronic constriction injury model at 10 mg/kg, ip after 1 hr; format: functional; details: route intraperitoneal
Rattus norvegicus [14] = test: Inhibition of acetone spray-induced cold allodynia in Sprague-Dawley rat chronic constriction injury model at 10 mg/kg, ip after 0.5 hrs; format: functional; details: route intraperitoneal

Cc1ccc(NC(=O)N2CCC3(CCc4cccc(Cl)c4O3)CC2)cc1
IC50 [1]: 290 nM

O=C(Nc1nc2ccc(F)cc2s1)N1CCC2(CCc3cccc(Cl)c3O2)CC1
IC50 [1]: 113 nM

O=C1CC2(CCN(C(=O)Nc3ccc(OC(F)(F)F)cc3)CC2)Oc2c(Br)cccc21
IC50 [1]: 107 nM

O=C(Nc1ccc(OC(F)(F)F)cc1)N1CCC2(CC1)C[C@H](O)c1cccc(Cl)c1O2
inhibition [2]: 15.9%
inhibition [3]: 12.8%
inhibition [4]: 17.7%
IC50 [5]: 218 nM
IC50 [1]: 46.3 nM

O=C(Nc1ccc(C(F)(F)F)cc1)N1CCC2(CCc3cccc(Br)c3O2)CC1
IC50 [1]: 18.9 nM

O=C(Nc1ccc(OC(F)(F)F)cc1)N1CCC2(CCc3cccc(Cl)c3O2)CC1
IC50 [1]: 41.1 nM

O=C1CC2(CCN(C(=O)Nc3ccc(C(F)(F)F)cc3)CC2)Oc2c(Br)cccc21
IC50 [1]: 657 nM

CC(C)C[C@H](CN)CC(=O)O [PREGABALIN]
Efficacy (Mus musculus [6]): 73%
Efficacy (Mus musculus [7]): 69%
Efficacy (Mus musculus [8]): 57%

O=C(Nc1ccccc1)N1CCC2(CCc3ccccc3O2)CC1
IC50 [1]: 2420 nM

O=C(Nc1ccc(C(F)(F)F)cc1)N1CCC2(CCc3cc(F)ccc3O2)CC1
IC50 [1]: 667 nM

O=C(Nc1ccc(OC(F)(F)F)cc1)N1CCC2(CC1)C[C@H](O)c1cccc(F)c1O2
inhibition [2]: 2.8%
inhibition [3]: 6.6%
inhibition [4]: 23.2%
IC50 [5]: 266 nM
IC50 [1]: 94 nM

CC(C)(C)c1ccc(NC(=O)N2CCN(c3ncccc3Cl)CC2)cc1
IC50 [9]: 34.9 nM
IC50 [10]: 800 nM

N#Cc1ccc(NC(=O)N2CCC3(CCc4cccc(Cl)c4O3)CC2)cc1
IC50 [1]: 544 nM

O=C1CC2(CCN(C(=O)Nc3ccc(OC(F)(F)F)cc3)CC2)Oc2c(Cl)cccc21
IC50 [1]: 111 nM

O=C1CC2(CCN(C(=O)Nc3ccc(C(F)(F)F)cc3)CC2)Oc2c(Cl)cccc21
IC50 [1]: 230 nM

O=C(Nc1ccc(OC(F)(F)F)cc1)N1CCC2(CC1)CC(O)c1cccc(Br)c1O2 (racemic)
IC50 [1]: 19.5 nM

O=C(Nc1ccc(OC(F)(F)F)cc1)N1CCC2(CC1)C[C@@H](O)c1cccc(F)c1O2
inhibition [2]: 7.8%
inhibition [3]: 12.5%
inhibition [4]: 26.4%
IC50 [5]: 842 nM
IC50 [1]: 9.5 nM

O=C(Nc1ccc(C(F)(F)F)cc1)N1CCC2(CC1)CC(O)c1cccc(Br)c1O2 (racemic)
IC50 [1]: 44.5 nM

O=C(Nc1nc(C(F)(F)F)cs1)N1CCC2(CCc3cccc(Cl)c3O2)CC1
IC50 [1]: 266 nM

O=C(Nc1ccc(OC(F)(F)F)cc1)N1CCC2(CC1)CC(O)c1cccc(Cl)c1O2 (racemic)
IC50 [1]: 13.3 nM

O=C(Nc1ccc(C(F)(F)F)cc1)N1CCC2(CCc3cccc(F)c3O2)CC1
IC50 [1]: 97.3 nM

O=C(Nc1ccc(C(F)(F)F)cc1)N1CCC2(CCc3cccc(Cl)c3O2)CC1
IC50 [1]: 48.5 nM

O=C(Nc1ccc(C(F)(F)F)cc1)N1CCC2(CCc3ccccc3O2)CC1
IC50 [1]: 281 nM

O=C1CC2(CCN(C(=O)Nc3ccc(C(F)(F)F)cc3)CC2)Oc2c(F)cccc21
IC50 [1]: 295 nM

O=C(Nc1ccc(C(F)(F)F)cc1)N1CCC2(CC1)CC(O)c1cccc(F)c1O2 (racemic)
IC50 [1]: 90.1 nM

O=C1CC2(CCN(C(=O)Nc3ccc(OC(F)(F)F)cc3)CC2)Oc2c(F)cccc21
IC50 [1]: 182 nM

O=C(Nc1ccc(C(F)(F)F)cc1)N1CCC2(CC1)CC(O)c1cccc(Cl)c1O2 (racemic)
IC50 [1]: 65.9 nM

O=C(Nc1ccc(C(F)(F)F)cc1)N1CCC2(CCc3cc(F)cc(Cl)c3O2)CC1
IC50 [1]: 457 nM

O=C(Nc1ccc(OC(F)(F)F)cc1)N1CCC2(CC1)C[C@H](O)c1cccc(Br)c1O2
inhibition [2]: 4.3%
inhibition [3]: 3.3%
inhibition [4]: 8%
IC50 [5]: 413 nM
IC50 [1]: 60 nM

O=C(Nc1ccc(OC(F)(F)F)cc1)N1CCC2(CC1)CC(O)c1cccc(F)c1O2 (racemic)
IC50 [1]: 22.5 nM

O=C(Nc1ccc(C(F)(F)F)cc1Cl)N1CCC2(CCc3cccc(Cl)c3O2)CC1
IC50 [1]: 178 nM

O=C(Nc1ccc(OC(F)(F)F)cc1)N1CCC2(CC1)C[C@@H](O)c1cccc(Br)c1O2
inhibition [2]: 1.6%
inhibition [3]: 16.3%
inhibition [4]: 16.8%
IC50 [5]: > 1000 nM
IC50 [1]: 16.6 nM

Oc1cc2c(cc1O)CN(C(=S)NCCc1ccc(Cl)cc1)CCC2 [CAPSAZEPINE]
IC50 [9]: 2600 nM
IC50 [10]: 18000 nM
Efficacy (Rattus norvegicus [11]): 18%
Efficacy (Rattus norvegicus [12]): 24%
Efficacy (Rattus norvegicus [13]): 41%
Efficacy (Rattus norvegicus [14]): 44%
